Results as given in ChEMBL document CHEMBL1138658, “Novel 2-aminotetralin and 3-aminochroman derivatives as selective serotonin 5-HT7 receptor agonists and antagonists” (J Med Chem, 2004).

Tests used:
[1] = biological target: T1, Adrenergic receptor alpha-2 (Rattus norvegicus, UniProt P22086+P19328+P22909); assay: Inhibition of [3H]RX-821002 binding to rat cortex Alpha 2 receptor
T1 sequence (P22086 whole entry): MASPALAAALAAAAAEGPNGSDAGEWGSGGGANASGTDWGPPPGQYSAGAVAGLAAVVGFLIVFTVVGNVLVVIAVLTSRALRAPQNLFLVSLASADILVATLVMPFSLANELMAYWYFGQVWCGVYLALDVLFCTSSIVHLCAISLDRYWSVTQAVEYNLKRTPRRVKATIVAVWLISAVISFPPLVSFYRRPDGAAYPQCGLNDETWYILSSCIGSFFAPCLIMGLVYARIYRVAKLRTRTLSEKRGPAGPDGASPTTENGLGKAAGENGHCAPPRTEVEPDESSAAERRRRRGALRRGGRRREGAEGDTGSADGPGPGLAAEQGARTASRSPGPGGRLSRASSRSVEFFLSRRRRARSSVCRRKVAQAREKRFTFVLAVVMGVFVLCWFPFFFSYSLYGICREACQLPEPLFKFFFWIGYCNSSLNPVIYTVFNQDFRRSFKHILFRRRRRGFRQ
T1 sequence (P19328 whole entry): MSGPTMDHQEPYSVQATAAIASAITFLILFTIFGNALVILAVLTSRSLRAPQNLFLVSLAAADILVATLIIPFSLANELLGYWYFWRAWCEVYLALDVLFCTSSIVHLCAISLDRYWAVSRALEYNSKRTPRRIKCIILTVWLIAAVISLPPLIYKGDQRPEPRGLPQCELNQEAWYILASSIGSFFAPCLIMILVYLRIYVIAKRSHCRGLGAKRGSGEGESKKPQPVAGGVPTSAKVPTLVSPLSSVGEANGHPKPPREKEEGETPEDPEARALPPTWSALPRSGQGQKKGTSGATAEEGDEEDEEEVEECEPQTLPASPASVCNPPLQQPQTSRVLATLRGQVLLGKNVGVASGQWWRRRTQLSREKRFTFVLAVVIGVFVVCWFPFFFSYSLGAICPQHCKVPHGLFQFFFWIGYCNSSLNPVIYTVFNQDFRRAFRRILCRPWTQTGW
T1 sequence (P22909 whole entry): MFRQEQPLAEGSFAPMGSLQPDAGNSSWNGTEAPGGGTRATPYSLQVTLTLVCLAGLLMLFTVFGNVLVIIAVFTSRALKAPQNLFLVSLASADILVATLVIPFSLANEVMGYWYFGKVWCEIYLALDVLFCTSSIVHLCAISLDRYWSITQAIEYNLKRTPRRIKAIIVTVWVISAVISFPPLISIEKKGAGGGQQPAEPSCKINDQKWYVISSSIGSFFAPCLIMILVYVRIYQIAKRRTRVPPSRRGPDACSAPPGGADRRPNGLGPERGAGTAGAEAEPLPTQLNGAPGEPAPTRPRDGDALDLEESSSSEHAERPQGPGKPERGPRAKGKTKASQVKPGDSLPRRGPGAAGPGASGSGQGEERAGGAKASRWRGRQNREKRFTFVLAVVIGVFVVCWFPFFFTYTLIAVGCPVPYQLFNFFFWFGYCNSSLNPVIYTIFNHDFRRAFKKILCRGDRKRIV

[2] = biological target: Muscarinic acetylcholine receptor; assay: Inhibition of [3H]- QNB binding to rat cortex muscarinic receptor
[3] = biological target: D(1A) dopamine receptor (Rattus norvegicus, UniProt P18901); assay: Inhibition of [3H]SCH-23390 binding to rat striatum Dopamine receptor 1; format: tissue-based
Sequence of D(1A) dopamine receptor (P18901 whole entry): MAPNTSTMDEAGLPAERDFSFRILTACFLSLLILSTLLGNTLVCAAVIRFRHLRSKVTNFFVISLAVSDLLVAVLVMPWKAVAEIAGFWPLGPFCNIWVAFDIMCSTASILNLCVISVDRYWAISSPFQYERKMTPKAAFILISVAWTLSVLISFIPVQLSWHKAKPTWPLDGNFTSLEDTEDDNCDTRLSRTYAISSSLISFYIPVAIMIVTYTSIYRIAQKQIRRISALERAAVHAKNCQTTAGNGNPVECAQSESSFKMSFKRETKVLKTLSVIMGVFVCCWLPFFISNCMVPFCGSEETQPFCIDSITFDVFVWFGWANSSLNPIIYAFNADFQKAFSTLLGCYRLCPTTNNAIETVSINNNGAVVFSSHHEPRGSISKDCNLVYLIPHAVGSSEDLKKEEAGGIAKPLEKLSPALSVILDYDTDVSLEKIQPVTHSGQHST

[4] = biological target: Adrenergic receptor beta (Rattus norvegicus, UniProt P18090+P10608+P26255); assay: Inhibition of [3H]DHA binding to rat cortex Beta receptor
[5] = biological target: T2, 5-hydroxytryptamine receptor 1A (Homo sapiens, UniProt P08908); assay: Inhibition of [3H]8-OH-DPAT binding to human 5-HT1A receptor
T2 sequence (P08908 whole entry): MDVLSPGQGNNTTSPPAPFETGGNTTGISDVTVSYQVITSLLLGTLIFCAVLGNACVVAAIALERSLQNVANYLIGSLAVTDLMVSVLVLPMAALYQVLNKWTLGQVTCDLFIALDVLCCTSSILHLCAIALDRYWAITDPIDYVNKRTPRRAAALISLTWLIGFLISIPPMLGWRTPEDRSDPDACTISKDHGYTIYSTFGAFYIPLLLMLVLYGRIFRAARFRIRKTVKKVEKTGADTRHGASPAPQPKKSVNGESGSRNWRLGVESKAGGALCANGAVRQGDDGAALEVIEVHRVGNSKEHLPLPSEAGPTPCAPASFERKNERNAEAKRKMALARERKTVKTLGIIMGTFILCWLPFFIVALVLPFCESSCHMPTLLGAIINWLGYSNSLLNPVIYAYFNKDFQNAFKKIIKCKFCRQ
Summary of the method: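 Human 5-HT1A receptor expressed in CHO cells, labelled with [3H]-8-OH-DPAT.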

[6] = biological target: 5-hydroxytryptamine receptor 2A (Rattus norvegicus, UniProt P14842); assay: Inhibition of [3H]- Ketanserin binding to rat cortex 5-HT2A receptor
Sequence of 5-hydroxytryptamine receptor 2A (P14842 whole entry): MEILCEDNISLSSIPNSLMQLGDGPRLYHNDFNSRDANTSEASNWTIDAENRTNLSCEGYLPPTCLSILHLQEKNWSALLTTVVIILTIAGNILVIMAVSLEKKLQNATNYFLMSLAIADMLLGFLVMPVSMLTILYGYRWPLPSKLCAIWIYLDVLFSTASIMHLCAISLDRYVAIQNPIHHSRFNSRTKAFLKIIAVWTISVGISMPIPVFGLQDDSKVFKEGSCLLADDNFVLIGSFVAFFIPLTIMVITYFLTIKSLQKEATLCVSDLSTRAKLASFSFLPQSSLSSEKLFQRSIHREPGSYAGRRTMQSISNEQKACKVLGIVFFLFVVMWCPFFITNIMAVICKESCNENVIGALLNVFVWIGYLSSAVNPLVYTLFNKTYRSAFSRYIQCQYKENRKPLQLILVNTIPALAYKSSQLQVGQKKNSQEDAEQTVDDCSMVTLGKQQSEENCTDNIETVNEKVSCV

Row | Compound | Ki [1] | Ki [2] | Ki [3] | Ki [4] | Ki [5] | Ki [6]
1 | CCCN(CCC)[C@H]1CCc2c(cccc2-c2c(OC)cccc2OC)C1 | 2090 nM | > 1000 nM | > 1000 nM | > 1000 nM | 347 nM | 1450 nM
2 | COc1cccc(OC)c1-c1cccc2c1CC[C@H](N(C)C)C2 | 188 nM | > 1000 nM | > 1000 nM | > 1000 nM | 1420 nM | 1340 nM
